Test results from ChEMBL document CHEMBL4840303, “Design, synthesis, biological evaluation and pharmacophore model analysis of novel tetrahydropyrrolo[3,4-c]pyrazol derivatives as potential TRKs inhibitors” (Eur J Med Chem, 2021).

Experiments:
[1] = molecular target: Cyclin-dependent kinase 2 (Homo sapiens) (UniProt P24941); assay: Inhibition of recombinant His-tagged human full length CDK2 expressed in baculovirus expression system at 1 uM measured by select screen assay relative to control
Outline: (§1)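 Single-concentration profiling at 1.0 µM in a 28-kinase SelectScreen panel; percent inhibition reported.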

[2] = molecular target: Dual specificity mitogen-activated protein kinase kinase 1 (Homo sapiens) (UniProt Q02750); assay: Inhibition of recombinant His-tagged full length human MEK expressed in baculovirus expression system at 1 uM measured by select screen assay relative to control; outline: as §1
[3] = AUC (0 to infinity) in Sprague dawley rat at 3 mg/kg, po; type: ADME, organism-based; parameters: time infinity, route oral, dose 3 mg/kg; conditions: in vivo
Outline: (§2)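 Blood was collected into heparin tubes at specified time points and centrifuged at once (4 °C, 4000 rpm, 20 min). Plasma levels were quantified by LC-MS/MS. Parameters came from noncompartmental analysis.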

CYP2D6 = CYP2D6 (Homo sapiens, UniProt P10635); assay: Inhibition of CYP2D6 in human liver microsomes at 10 uM preincubated for 10 mins followed by addition of NADPH and measured after 15 mins by LC-MS/MS analysis; type: ADME; conditions: time 25 min
Outline: (§3)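 Pooled human liver microsomes (0.253 mg/mL) with test compound at 10 µM and probe substrates: phenacetin (CYP1A2), diclofenac (CYP2C9), S-mephenytoin (CYP2C19), dextromethorphan (CYP2D6), midazolam (CYP3A4). 10 min preincubation at 37 °C, NADPH-regenerating system added, 15 min at 37 °C. Stopped with cold acetonitrile containing tolbutamide/labetalol internal standards, centrifuged, supernatant read by LC-MS/MS; % inhibition.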

[4] = Stability in human plasma assessed as compound remaining incubated for 30 mins by LC-MS/MS analysis; type: ADME, cell-free; conditions: read-out: Stability
Outline: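 Pooled frozen human plasma thawed at 37 °C, centrifuged to remove clots, pH adjusted to 7.4 if required. Spiked to 2 µM final (from 100 µM dosing solution), in duplicate, incubated at 37 °C in a water bath. Sampled at 0, 10, 30, 60 and 120 min, quenched with acetonitrile stop solution containing internal standards, centrifuged, and supernatant analysed by LC-MS/MS for percent remaining.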

KM12 [5] = assay: Induction of apoptosis in human KM12 cells assessed as early apoptotic cells at 500 nM measured after 48 hrs by AnnexinV-FITC/PI staining based flowcytometry assay relative to control; type: functional
Outline: (§4)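 They were detached with trypsin, washed twice in PBS, and 10^5 cells were suspended in Annexin V binding buffer. Cells were stained with FITC-Annexin V and PI for 10 min at room temperature in the dark, diluted with PBS and analysed by flow cytometry.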

KM12 [6] = assay: Cell cycle arrest in human KM12 cells assessed as accumulation of cells at S phase at 500 nM measured after 48 hrs by AnnexinV-FITC/PI staining based flowcytometry method relative to control; type: functional
A549 = assay: cells; conditions: Homo sapiens, A549, 72 h
KM12 [7] = assay: Induction of apoptosis in human KM12 cells assessed as viable cells at 250 nM measured after 48 hrs by AnnexinV-FITC/PI staining based flowcytometry assay relative to control; type: functional; conditions: read-out: Activity
Outline: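 10^5 cells in Annexin V binding buffer stained with FITC-Annexin V and PI for 10 min at room temperature in the dark, diluted with PBS and analysed by flow cytometry (FITC 494/518 nm, PI 535/617 nm).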

CYP2C19 = CYP2C19 (Homo sapiens, UniProt P33261); assay: Inhibition of CYP2C19 in human liver microsomes at 10 uM preincubated for 10 mins followed by addition of NADPH and measured after 15 mins by LC-MS/MS analysis; type: ADME; conditions: time 25 min; outline: as §3
[8] = molecular target: Protein kinase C alpha type (Homo sapiens) (UniProt P17252); assay: Inhibition of recombinant GST-tagged human full length PRKCA expressed in insect expression system at 1 uM measured by select screen assay relative to control; outline: as §1
[9] = Clearance in Sprague dawley rat at 1 mg/kg, iv; type: ADME, organism-based; conditions: in vivo; outline: as §2
[10] = molecular target: ALK tyrosine kinase receptor (Homo sapiens) (UniProt Q9UM73); assay: Inhibition of recombinant GST-tagged human ALK expressed in baculovirus expression system at 1 uM measured by select screen assay relative to control; outline: as §1
[11] = molecular target: Serine/threonine-protein kinase PAK 4 (Homo sapiens) (UniProt O96013); assay: Inhibition of recombinant GST-tagged human PAK4 (295 to 591 residues) expressed in baculovirus expression system at 1 uM measured by select screen assay relative to control; outline: as §1
KM12 [12] = assay: Cell cycle arrest in human KM12 cells assessed as accumulation of cells at S phase at 62.5 nM measured after 48 hrs by AnnexinV-FITC/PI staining based flowcytometry method relative to control; type: functional
[13] = molecular target: Maternal embryonic leucine zipper kinase (Homo sapiens) (UniProt Q14680); assay: Inhibition of recombinant GST-tagged human MELK expressed in baculovirus expression system at 1 uM measured by select screen assay relative to control; outline: as §1
[14] = molecular target: T1, BDNF/NT-3 growth factors receptor (Homo sapiens, UniProt Q16620); assay: Inhibition of recombinant His-tagged human TRKB expressed in baculovirus expression system at 1 uM measured by select screen assay relative to control; outline: as §1
KM12 [15] = assay: Induction of apoptosis in human KM12 cells assessed as late apoptotic cells at 62.5 nM measured after 48 hrs by AnnexinV-FITC/PI staining based flowcytometry assay relative to control; type: functional; outline: as §4
[16] = AUC (last) in Sprague dawley rat at 1 mg/kg, iv; type: ADME, organism-based; parameters: time 0 - last, route intravenous, dose 1 mg/kg; conditions: in vivo; outline: as §2
KM12 [17] = assay: Cell cycle arrest in human KM12 cells assessed as accumulation of cells at greater G1 phase at 500 nM measured after 48 hrs by AnnexinV-FITC/PI staining based flowcytometry method relative to control; type: functional
[18] = molecular target: Serine/threonine-protein kinase B-raf (Homo sapiens) (UniProt P15056); assay: Inhibition of recombinant GST-tagged human full length BRAF expressed in baculovirus expression system at 1 uM measured by select screen assay relative to control; outline: as §1
KM12 [19] = assay: Cell cycle arrest in human KM12 cells assessed as accumulation of cells at S phase at 250 nM measured after 48 hrs by AnnexinV-FITC/PI staining based flowcytometry method relative to control; type: functional
[20] = AUC (0 to infinity) in Sprague dawley rat at 1 mg/kg, iv; type: ADME, organism-based; parameters: time infinity, route intravenous, dose 1 mg/kg; conditions: in vivo; outline: as §2
KM12 [21] = assay: Induction of apoptosis in human KM12 cells assessed as early apoptotic cells at 1000 nM measured after 48 hrs by AnnexinV-FITC/PI staining based flowcytometry assay relative to control; type: functional; outline: as §4
KM12 [22] = assay: Cell cycle arrest in human KM12 cells assessed as accumulation of cells at less G1 phase at 250 nM measured after 48 hrs by AnnexinV-FITC/PI staining based flowcytometry method relative to control; type: functional
[23] = molecular target: T1, BDNF/NT-3 growth factors receptor; assay: Inhibition of N-terminal GST-tagged human TRKB (456 to 822 residues) expressed in baculovirus infected Sf21 cells using TK as substrate in presence of ATP measured after 40 mins by HTRF assay
KM12 [24] = assay: Cell cycle arrest in human KM12 cells assessed as accumulation of cells at less G1 phase at 62.5 nM measured after 48 hrs by AnnexinV-FITC/PI staining based flowcytometry method relative to control; type: functional

Serine/threonine-protein kinase PAK 4 (Homo sapiens), sequence (O96013 whole entry, looked up, the tested form may be a part): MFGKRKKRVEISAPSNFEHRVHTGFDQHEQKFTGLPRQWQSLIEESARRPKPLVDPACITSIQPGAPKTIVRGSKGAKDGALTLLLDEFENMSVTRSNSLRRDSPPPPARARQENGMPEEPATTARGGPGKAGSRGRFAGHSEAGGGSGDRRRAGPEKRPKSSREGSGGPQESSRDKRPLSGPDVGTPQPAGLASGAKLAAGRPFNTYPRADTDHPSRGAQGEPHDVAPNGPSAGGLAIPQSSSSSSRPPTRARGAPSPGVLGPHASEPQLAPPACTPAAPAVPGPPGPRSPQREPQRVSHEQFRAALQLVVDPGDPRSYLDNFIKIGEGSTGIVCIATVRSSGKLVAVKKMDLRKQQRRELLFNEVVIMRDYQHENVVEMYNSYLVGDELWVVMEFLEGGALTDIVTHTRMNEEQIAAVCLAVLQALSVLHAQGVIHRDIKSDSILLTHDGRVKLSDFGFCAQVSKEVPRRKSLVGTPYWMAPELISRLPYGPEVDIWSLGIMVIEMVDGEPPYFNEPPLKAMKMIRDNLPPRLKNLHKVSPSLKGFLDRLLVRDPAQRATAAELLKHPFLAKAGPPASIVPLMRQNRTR
Serine/threonine-protein kinase B-raf (Homo sapiens), sequence (P15056 whole entry): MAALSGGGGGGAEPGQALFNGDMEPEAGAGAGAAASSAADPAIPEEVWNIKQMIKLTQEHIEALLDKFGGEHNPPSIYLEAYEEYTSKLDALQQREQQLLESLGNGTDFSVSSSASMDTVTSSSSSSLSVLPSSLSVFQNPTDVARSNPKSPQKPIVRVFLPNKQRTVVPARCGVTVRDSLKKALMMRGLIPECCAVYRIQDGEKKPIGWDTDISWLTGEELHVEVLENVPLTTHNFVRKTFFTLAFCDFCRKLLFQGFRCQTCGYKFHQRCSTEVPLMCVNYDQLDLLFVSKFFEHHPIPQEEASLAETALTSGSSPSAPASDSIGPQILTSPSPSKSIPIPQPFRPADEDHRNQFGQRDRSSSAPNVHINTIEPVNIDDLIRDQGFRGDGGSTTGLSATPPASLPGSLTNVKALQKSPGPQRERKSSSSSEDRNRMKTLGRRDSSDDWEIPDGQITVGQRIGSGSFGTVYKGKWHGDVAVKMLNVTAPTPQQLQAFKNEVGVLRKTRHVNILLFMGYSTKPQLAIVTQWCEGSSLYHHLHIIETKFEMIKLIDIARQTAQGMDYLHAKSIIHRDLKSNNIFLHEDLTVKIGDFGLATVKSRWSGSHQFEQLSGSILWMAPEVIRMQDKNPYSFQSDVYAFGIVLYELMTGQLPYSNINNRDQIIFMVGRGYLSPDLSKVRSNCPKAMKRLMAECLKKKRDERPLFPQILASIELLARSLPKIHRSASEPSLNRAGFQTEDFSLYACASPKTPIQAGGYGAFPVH
CYP2D6, sequence (P10635 whole entry): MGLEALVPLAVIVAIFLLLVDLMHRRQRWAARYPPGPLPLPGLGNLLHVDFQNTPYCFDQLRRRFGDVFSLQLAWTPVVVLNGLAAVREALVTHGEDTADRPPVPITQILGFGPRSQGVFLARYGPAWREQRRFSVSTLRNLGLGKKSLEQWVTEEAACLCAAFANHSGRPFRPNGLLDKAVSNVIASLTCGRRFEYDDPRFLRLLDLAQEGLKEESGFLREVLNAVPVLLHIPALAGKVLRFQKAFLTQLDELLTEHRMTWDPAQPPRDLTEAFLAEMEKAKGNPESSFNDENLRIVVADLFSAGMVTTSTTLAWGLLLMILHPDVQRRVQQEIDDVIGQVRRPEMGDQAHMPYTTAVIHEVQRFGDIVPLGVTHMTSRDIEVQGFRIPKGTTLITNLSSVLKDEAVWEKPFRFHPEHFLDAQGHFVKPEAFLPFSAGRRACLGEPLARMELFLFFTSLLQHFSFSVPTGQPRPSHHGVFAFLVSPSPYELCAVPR
Maternal embryonic leucine zipper kinase (Homo sapiens), sequence (Q14680 whole entry, looked up): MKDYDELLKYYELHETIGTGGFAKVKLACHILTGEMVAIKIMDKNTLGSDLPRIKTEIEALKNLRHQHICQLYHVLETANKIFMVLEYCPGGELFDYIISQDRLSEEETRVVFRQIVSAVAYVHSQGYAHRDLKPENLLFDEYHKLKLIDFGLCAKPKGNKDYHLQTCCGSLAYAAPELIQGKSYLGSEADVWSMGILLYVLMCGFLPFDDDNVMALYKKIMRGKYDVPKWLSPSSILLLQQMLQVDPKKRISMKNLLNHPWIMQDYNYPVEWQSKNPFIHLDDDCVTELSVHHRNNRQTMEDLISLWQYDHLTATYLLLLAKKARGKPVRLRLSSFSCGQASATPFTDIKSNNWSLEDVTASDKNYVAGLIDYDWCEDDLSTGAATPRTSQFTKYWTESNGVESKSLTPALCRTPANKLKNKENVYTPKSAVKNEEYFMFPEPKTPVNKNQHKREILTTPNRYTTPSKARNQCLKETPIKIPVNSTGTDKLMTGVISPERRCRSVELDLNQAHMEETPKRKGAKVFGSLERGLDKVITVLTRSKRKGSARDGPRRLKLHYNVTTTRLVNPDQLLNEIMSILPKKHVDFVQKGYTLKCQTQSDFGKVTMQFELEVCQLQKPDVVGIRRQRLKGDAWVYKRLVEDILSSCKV
ALK tyrosine kinase receptor (Homo sapiens), sequence (Q9UM73 19-1620 limits assumed): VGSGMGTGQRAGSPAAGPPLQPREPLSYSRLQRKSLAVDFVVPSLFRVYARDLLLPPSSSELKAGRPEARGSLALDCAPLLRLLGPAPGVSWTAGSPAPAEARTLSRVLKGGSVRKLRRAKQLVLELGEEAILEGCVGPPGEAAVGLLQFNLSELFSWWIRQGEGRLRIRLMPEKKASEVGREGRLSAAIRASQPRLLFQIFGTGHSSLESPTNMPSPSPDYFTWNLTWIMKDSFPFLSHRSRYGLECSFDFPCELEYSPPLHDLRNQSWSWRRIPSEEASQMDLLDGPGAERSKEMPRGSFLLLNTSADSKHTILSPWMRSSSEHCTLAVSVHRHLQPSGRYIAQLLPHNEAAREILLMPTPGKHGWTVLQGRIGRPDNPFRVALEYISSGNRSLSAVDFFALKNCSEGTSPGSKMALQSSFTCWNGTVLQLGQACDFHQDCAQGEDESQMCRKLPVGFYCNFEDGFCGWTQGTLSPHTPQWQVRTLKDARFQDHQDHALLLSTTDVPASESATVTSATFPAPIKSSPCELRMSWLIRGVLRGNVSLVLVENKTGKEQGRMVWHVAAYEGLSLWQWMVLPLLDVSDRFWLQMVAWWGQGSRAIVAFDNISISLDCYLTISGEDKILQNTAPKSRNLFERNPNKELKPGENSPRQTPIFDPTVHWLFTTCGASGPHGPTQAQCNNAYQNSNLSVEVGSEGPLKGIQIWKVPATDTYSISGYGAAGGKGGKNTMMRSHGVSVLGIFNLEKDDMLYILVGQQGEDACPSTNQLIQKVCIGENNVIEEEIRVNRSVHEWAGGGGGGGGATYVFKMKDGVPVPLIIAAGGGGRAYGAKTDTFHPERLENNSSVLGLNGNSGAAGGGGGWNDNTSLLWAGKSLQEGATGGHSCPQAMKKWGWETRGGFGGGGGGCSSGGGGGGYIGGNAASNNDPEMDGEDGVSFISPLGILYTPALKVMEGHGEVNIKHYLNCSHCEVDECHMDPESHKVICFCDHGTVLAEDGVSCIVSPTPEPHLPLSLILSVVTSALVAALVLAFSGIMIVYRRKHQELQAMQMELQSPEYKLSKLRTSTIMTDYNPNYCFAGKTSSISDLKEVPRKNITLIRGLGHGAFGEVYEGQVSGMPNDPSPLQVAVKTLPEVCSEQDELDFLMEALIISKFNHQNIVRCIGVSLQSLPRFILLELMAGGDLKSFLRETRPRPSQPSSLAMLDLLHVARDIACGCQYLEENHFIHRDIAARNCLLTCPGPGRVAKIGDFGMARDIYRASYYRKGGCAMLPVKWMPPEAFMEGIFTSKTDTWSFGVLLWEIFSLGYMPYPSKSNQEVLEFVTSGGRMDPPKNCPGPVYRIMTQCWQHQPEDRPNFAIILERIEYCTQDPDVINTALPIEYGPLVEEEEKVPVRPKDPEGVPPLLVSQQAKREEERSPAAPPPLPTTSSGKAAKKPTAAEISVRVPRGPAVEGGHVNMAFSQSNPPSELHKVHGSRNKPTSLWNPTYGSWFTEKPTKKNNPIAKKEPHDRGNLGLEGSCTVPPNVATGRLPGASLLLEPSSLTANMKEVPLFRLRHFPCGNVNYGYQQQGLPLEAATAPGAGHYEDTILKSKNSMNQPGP

`CN1CCN(c2ccc(C(=O)Nc3n[nH]c4c3CN(Cc3cc(F)cc(F)c3)C4(C)C)cc2)CC1` gave an inhibition [1] of 3%, an inhibition [2] of 8% and an AUC(0-inf) [3] of 2890 ng·h/mL. It also gave an inhibition at 0.25 h, 10 µM (CYP2D6) of 0%, a remaining at 0.5 h [4] of 95.7% and an Activity (KM12 [5]) of 35.84%. For the same molecule, the Activity (KM12 [6]) was 6.56%, the IC50 (A549) was 72.3 µM and the viability at 0.25 µM (KM12 [7]) was 30.2%. For the same molecule, the inhibition at 0.25 h, 10 µM (CYP2C19) was 11.5%, the inhibition [8] was 3% and the clearance [9] was 8.08 mL/min/kg. The inhibition [10] was 82%, the inhibition [11] was 4% and the Activity (KM12 [12]) was 35.6%. For the same molecule, the inhibition [13] was 22%, the inhibition [14] was 100% and the Activity (KM12 [15]) was 9.89%. The AUC(0-t) [16] was 2030 ng·h/mL, the Activity (KM12 [17]) was 1.57% and the inhibition [18] was 3%. The Activity (KM12 [19]) was 8.17%, the AUC(0-inf) [20] was 2080 ng·h/mL and the Activity (KM12 [21]) was 36.3%. It also gave an Activity (KM12 [22]) of 5.86%, an IC50 [23] of 0.028 µM and an Activity (KM12 [24]) of 3.63%.
